14 compounds from ChEMBL document CHEMBL2417464, “Design and synthesis of novel quinazoline nitrogen mustard derivatives as potential therapeutic agents for cancer” (Eur J Med Chem, 2013) can be followed below.

Active and inactive are the calls of the source. No cut-off for these calls is given here.

Data set [1] has as its system HepG2. Put plainly: Cytotoxicity against human HepG2 cells after 72 hrs by MTT assay. Type of data set: functional, cell-based. Particulars: HepG2, 72 h. For orientation: Tetrazolium dyes change colour on reduction, which living cells bring about.
The nature of data set [2]: Cytotoxicity against human SH-SY5Y cells after 72 hrs by MTT assay. It counts as functional, cell-based.
A further data set relates to MCF7. The data set is described as follows: Cytotoxicity against human MCF7 cells after 72 hrs by MTT assay. It counts as functional, cell-based. Conditions: MCF7, 72 h.
The next data set deals with A549. Put plainly: Cytotoxicity against human A549 cells after 72 hrs by MTT assay. It counts as functional, cell-based. Particulars: A549, 72 h.
The test system of the next data set is DU-145. Put plainly: Cytotoxicity against human DU145 cells after 72 hrs by MTT assay. Conditions: DU-145, 72 h. It counts as functional, cell-based.
The test system of data set [3] is HepG2. Put plainly: Cell cycle arrest in human HepG2 cells assessed as increase in S phase accumulation at 2 to 4 uM after 48 hrs by propidium iodide staining-based flow cytometry. It counts as functional. An outline of the steps:
(§1)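 HepG2 seeded 3 × 10⁵/well, 24 h, then exposed to a range of concentrations for 48 h. Cells fixed in ice-cold 70% ethanol ≥24 h, PBS-washed, RNase A treated, PI-stained 30 min at 4 °C in the dark. DNA content by flow cytometry gives G1, S, G2/M and sub-G1 fractions; mean of three independent determinations.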

For data set [4], the system named is HepG2. The data set is described as follows: Cell cycle arrest in human HepG2 cells assessed as increase in G2/M phase accumulation at 2 to 4 uM after 48 hrs by propidium iodide staining-based flow cytometry. It counts as functional. An outline of the steps:
as §1
On the technique in general: In flow cytometry, cells or beads pass a laser one at a time.

Data set [5] has as its system HepG2. Put plainly: Cell cycle arrest in human HepG2 cells assessed as increase in S phase accumulation after 48 hrs by propidium iodide staining-based flow cytometry. Type of data set: functional. In a few lines: as §1
Data set [6] concerns HepG2. The data set is described as follows: Cell cycle arrest in human HepG2 cells assessed as increase in G2/M phase accumulation after 48 hrs by propidium iodide staining-based flow cytometry. It counts as functional. In a few lines:
as §1

The test system of data set [7] is HepG2. Put plainly: Cell cycle arrest in human HepG2 cells assessed as increase in sub G1 phase accumulation after 48 hrs by propidium iodide staining-based flow cytometry. It counts as functional. An outline of the steps: as §1
Data set [8] deals with HepG2. Put plainly: Induction of apoptosis in human HepG2 cells assessed as early apoptotic cells at 2 uM after 48 hrs by Annexin V-FITC/propidium iodide staining-based flow cytometry (reference value: 0.86%). Type of data set: functional.
The test system of data set [9] is HepG2. The data set is described as follows: Induction of apoptosis in human HepG2 cells assessed as early apoptotic cells at 6 uM after 48 hrs by Annexin V-FITC/propidium iodide staining-based flow cytometry (reference value: 0.86%). Type of data set: functional.
Data set [10] has as its system HepG2. The data set is described as follows: Induction of apoptosis in human HepG2 cells assessed as early apoptotic cells at 4 uM after 48 hrs by Annexin V-FITC/propidium iodide staining-based flow cytometry (reference value: 0.86%). It counts as functional.
For data set [11], the system named is HepG2. The data set is described as follows: Induction of apoptosis in human HepG2 cells assessed as late apoptotic cells at 4 uM after 48 hrs by Annexin V-FITC/propidium iodide staining-based flow cytometry (reference value: 2.13%). Type of data set: functional.
The subject of data set [12] is HepG2. Put plainly: Induction of apoptosis in human HepG2 cells assessed as late apoptotic cells at 2 uM after 48 hrs by Annexin V-FITC/propidium iodide staining-based flow cytometry (reference value: 2.13%). It counts as functional.
The subject of data set [13] is HepG2. The data set is described as follows: Induction of apoptosis in human HepG2 cells assessed as late apoptotic cells at 6 uM after 48 hrs by Annexin V-FITC/propidium iodide staining-based flow cytometry (reference value: 2.13%). Type of data set: functional.
Data set [14] relates to HepG2. The data set is described as follows: Antitumor activity against human HepG2 cells transfected in nude mouse assessed as tumor growth regression at 10 mg/kg, iv administered from day 9 post-infection every other day for 7 times relative to negative control. Type of data set: functional. In a few lines:
(§2)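 HepG2 xenograft in mice, started 7–14 days after tumor cell inoculation (mice 18–22 g, tumors 140–160 mg). Dosing i.v. every other day, 7 doses, at 10 or 20 mg/kg; sorafenib and vehicle controls given the same way. Tumor dimensions recorded every two days. Growth regression expressed relative to vehicle control.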

Data set [15] deals with HepG2. The data set is described as follows: Antitumor activity against human HepG2 cells transfected in nude mouse assessed as tumor growth regression at 20 mg/kg, iv administered from day 9 post-infection every other day for 7 times relative to negative control. It counts as functional. In a few lines:
as §2

Data set [16] concerns Mus musculus. The data set is described as follows: Toxicity in nude mouse transfected with human HepG2 cells assessed as change in body weight at 10 mg/kg, iv administered from day 9 every other day for 7 times relative to negative control. Type of data set: organism-based. Conditions: in vivo. Details: dose 10 mg/kg, route intravenous. An outline of the steps: (§3)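 HepG2 tumor-bearing mice (18–22 g, tumors 140–160 mg, 7–14 days post-inoculation). Dosing i.v. every other day, 7 doses, at 10 or 20 mg/kg; sorafenib and vehicle controls given identically. Body weight recorded every two days; mean change compared with vehicle group.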

The subject of data set [17] is HepG2. Put plainly: Cell cycle arrest in human HepG2 cells assessed as decrease in G1 phase accumulation at 2 to 4 uM after 48 hrs by propidium iodide staining-based flow cytometry. It counts as functional. An outline of the steps: as §1
The subject of data set [18] is Mus musculus. Put plainly: Toxicity in nude mouse transfected with human HepG2 cells assessed as decrease in body weight at 20 mg/kg, iv administered from day 9 every other day for 7 times relative to negative control. Type of data set: organism-based. Details: dose 20 mg/kg, route intravenous. Particulars: in vivo. In a few lines: as §3
The subject of data set [19] is HepG2. The data set is described as follows: Induction of apoptosis in human HepG2 cells after 48 hrs by Annexin V-FITC/propidium iodide staining-based flow cytometry. It counts as functional, cell-based.
The nature of data set [20]: Cytotoxicity against human GES-1 cells after 48 hrs by MTT assay. Type of data set: cell-based. Particulars: GES1, 48 h.

As a reminder, the IC50 is the concentration at which inhibition is half-maximal. A higher IC50 goes with a need for much substance. For the compound `COc1cc2ncnc(Nc3cccc(N(CCCl)CCCl)c3)c2cc1O`, the half-inhibitory concentration (IC50) with HepG2 [1] amounted to 23.3 µM; in data set [2], 21.1 µM; with MCF7 it was 67.4 µM; in the data set on A549, 33 µM; in the data set on DU-145, 41.5 µM.
The corresponding values for `COc1cc2ncnc(Nc3cccc(N(CCCl)CCCl)c3)c2cc1OC(C)=O` are 29.1 µM, 24 µM, 39.9 µM, 39.1 µM and 21.6 µM.
For `COc1cc2ncnc(Nc3ccc(N(CCCl)CCCl)cc3)c2cc1OC`, in that order: 29.9 µM, 7.36 µM, 51.1 µM, over 100 µM and over 100 µM.
For `COc1cc2ncnc(Nc3ccc(N(CCCl)CCCl)cc3)c2cc1OC(C)=O`, in that order: 47.1 µM, 17.4 µM, 28.9 µM, 28.8 µM and 49.2 µM.
`COc1cc2ncnc(Nc3cccc(N(CCCl)CCCl)c3)c2cc1OCCCN1CCOCC1`: the result with HepG2 [3], with HepG2 [4] and in the data set with HepG2 [17] was Active. For the same compound, the Activity entry with HepG2 [5] was “Dose-dependent effect”; in the data set on HepG2 [6], “Dose-dependent effect”; with HepG2 [7], “Dose-dependent effect”; with HepG2 [8], 4.58%; in the data set on HepG2 [9] it was 17.9%; in the data set with HepG2 [10], 9.26%. Also, the Activity in the data set on HepG2 [11] was 32.13%; in the data set on HepG2 [12], 6.64%; with HepG2 [13] it was 57.7%; in the data set with Mus musculus [16] it was “Non-toxic”; with Mus musculus [18] it was “Toxic”; in the data set on HepG2 [19] it was “Dose-dependent effect”. Further, in the data set on HepG2 [14] (HepG2, 216 h, read-out: TGI), the inhibition in vivo at 10 mg/kg was determined as 26.5%. Moreover, in the data set with HepG2 [15] (HepG2, 216 h, read-out: TGI), the inhibition in vivo at 20 mg/kg is 47.3%. In addition, the IC50 was 3.06 µM with HepG2 [1]; 8.6 µM in data set [2]; 10.5 µM with MCF7; 6.71 µM in the data set with A549; 20 µM with DU-145.
Take `COc1cc2ncnc(Nc3ccc(N(CCCl)CCCl)cc3)c2cc1OCCCN1CCOCC1`: the concentration for half-maximal inhibition (IC50) in the data set with HepG2 [1] came to 12.2 µM; in data set [2], 20.7 µM; with MCF7, 55 µM; in the data set with A549, 27.7 µM; with DU-145, 16.9 µM.
The corresponding values for `COc1cc2ncnc(Nc3ccc(N(CCCl)CCCl)cc3)c2cc1O` are 46.7 µM, 43.9 µM, 41.9 µM, 53.4 µM and 75.2 µM.
On to `COc1cc2ncnc(Nc3cccc(N(CCCl)CCCl)c3)c2cc1OC`, for which the 50% inhibitory concentration (IC50) in the data set on HepG2 [1] was 17.4 µM; in [2], 12.4 µM; in the data set with MCF7 it was over 100 µM; with A549 it was over 100 µM; in the data set on DU-145, over 100 µM.
Turning to `COCCOc1cc2ncnc(Nc3ccccc3N(CCCl)CCCl)c2cc1OCCOC`, the IC50 in the data set on HepG2 [1] was 11.3 µM; in data set [2], 45.8 µM; in the data set on MCF7, 97.7 µM; in the data set with A549, 33.1 µM; in the data set with DU-145, over 100 µM.
`CNC(=O)c1cc(Oc2ccc(NC(=O)Nc3ccc(Cl)c(C(F)(F)F)c3)cc2)ccn1` [SORAFENIB]: the TGI result with HepG2 [14] and with HepG2 [15] was “Active” each time. In addition, the Activity entry in the data set with Mus musculus [18] is “Toxic”. Also, the IC50 is 8.42 µM in the data set on HepG2 [1]; 19.5 µM in data set [2]; 11.3 µM with MCF7; 27.7 µM with A549; 24.9 µM with DU-145; 15.8 µM in [20].
Turning to `COCCOc1cc2ncnc(Nc3ccc(N(CCCl)CCCl)cc3)c2cc1OCCOC`, the 50% inhibitory concentration (IC50) in the data set on HepG2 [1] was 85 µM; in data set [2], 13.2 µM; in the data set on MCF7, over 100 µM; in the data set on A549, over 100 µM; in the data set with DU-145, over 100 µM.
Turning to `COc1cc2ncnc(Nc3ccccc3N(CCCl)CCCl)c2cc1OC(C)=O`, the IC50 in the data set with HepG2 [1] was determined as 48.4 µM; in [2] it was 28.2 µM; in the data set with MCF7, 57.1 µM; with A549, 62.9 µM; in the data set with DU-145, 99.4 µM.
For `COCCOc1cc2ncnc(Nc3cccc(N(CCCl)CCCl)c3)c2cc1OCCOC`, in that order: 33.5 µM, 16.9 µM, over 100 µM, 77.4 µM and over 100 µM.
`COc1cc2ncnc(Nc3ccccc3N(CCCl)CCCl)c2cc1OC`: the concentration for half-maximal inhibition (IC50) was 77.2 µM in the data set on HepG2 [1]; 22.6 µM in [2]; 89.2 µM with MCF7; 81.5 µM in the data set on A549; over 100 µM with DU-145.
